According to ChEMBL document CHEMBL6092129, “Inhibiting SARS-CoV-2 viral entry by targeting spike:ACE2 interaction with O-modified quercetin derivatives” (RSC Med Chem, 2024):
Active and inactive are the calls of the source. No cut-off for these calls is given here.

Assays:
[1] = molecular target: T1, Spike glycoprotein/Angiotensin-converting enzyme 2 (Severe acute respiratory syndrome coronavirus 2) (UniProt Q9BYF1+P0DTC2); assay: Inhibition of SARS CoV-2 S1 RBD/biotinylated ACE2 (unknown origin) protein-protein interaction at 0.8 uM preincubated with S1 protein for 60 mins followed by addition of ACE2 protein measured after 60 mins by ELISA relative to control; assay type: protein assay; details: time 120.0 min
How it was run: (§1)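 SARS-CoV-2 S1 RBD coated at 2 µg/mL (60 min, 37 °C), then blocked with 1% BSA in PBS pH 7.2–7.4 (30 min, 37 °C). Compound (0.8, 4.0, 20.0 or 100.0 µM) incubated 60 min at 37 °C with 0.05% DMSO–PBS vehicle control. Biotin-ACE2 solution (0.5 µg/mL) added for 60 min, then ExtrAvidin-peroxidase (40 min) and OPD (10 min, RT, dark), read at 450 nm. Three trials; IC50 from four-parameter fit (bottom 0, Hill slope 1).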

[2] = molecular target: T1, Spike glycoprotein/Angiotensin-converting enzyme 2 (Severe acute respiratory syndrome coronavirus 2); assay: Inhibition of SARS CoV-2 S1 RBD/biotinylated ACE2 (unknown origin) protein-protein interaction at 100 uM preincubated with S1 protein for 60 mins followed by addition of ACE2 protein measured after 60 mins by ELISA relative to control; assay type: protein assay; details: time 120.0 min; how it was run: as §1
[3] = test system: HK-2; assay: Nephrotoxicity against human HK-2 cells at 2.07 ppm incubated for 30 mins by LDH release based CytoTox 96 assay relative to control; assay type: toxicity, cell-based; details: hk-2, 0.5 h
[4] = molecular target: Spike glycoprotein/Angiotensin-converting enzyme 2 (Severe acute respiratory syndrome coronavirus 2, UniProt P0DTC2+Q9BYF1); assay: (§2) Inhibition of SARS CoV-2 S1 RBD/biotinylated ACE2 (unknown origin) protein-protein interaction preincubated with S1 protein for 60 mins followed by addition of ACE2 protein measured after 60 mins by ELISA; assay type: protein assay; how it was run: as §1
[5] = molecular target: T1, Spike glycoprotein/Angiotensin-converting enzyme 2 (Severe acute respiratory syndrome coronavirus 2); assay: as §2; assay type: protein assay; details: time 120.0 min; how it was run: as §1
[6] = Hepatotoxicity against human HepG2 cells at 2.07 ppm incubated for 30 mins by LDH release based CytoTox 96 assay relative to control; assay type: toxicity, cell-based; details: hepg2, 0.5 h
[7] = test system: H9c2; assay: Cardiotoxicity against rat H9c2 cells at 2.07 ppm incubated for 30 mins by LDH release based CytoTox 96 assay relative to control; assay type: toxicity, cell-based; details: h9c2, 0.5 h
[8] = Hepatotoxicity against human HepG2 cells at 1.03 ppm incubated for 30 mins by LDH release based CytoTox 96 assay relative to control; assay type: toxicity, cell-based; details: hepg2, 0.5 h
[9] = test system: H9c2; assay: Cardiotoxicity against rat H9c2 cells at 1.03 ppm incubated for 30 mins by LDH release based CytoTox 96 assay relative to control; assay type: toxicity, cell-based; details: h9c2, 0.5 h
[10] = test system: HK-2; assay: Nephrotoxicity against human HK-2 cells at 1.03 ppm incubated for 30 mins by LDH release based CytoTox 96 assay relative to control; assay type: toxicity, cell-based; details: hk-2, 0.5 h
[11] = Hepatotoxicity against human HepG2 cells at 1.54 ppm incubated for 30 mins by LDH release based CytoTox 96 assay relative to control; assay type: toxicity, cell-based; details: hepg2, 0.5 h
[12] = test system: H9c2; assay: Cardiotoxicity against rat H9c2 cells at 1.54 ppm incubated for 30 mins by LDH release based CytoTox 96 assay relative to control; assay type: toxicity, cell-based; details: h9c2, 0.5 h
[13] = test system: HK-2; assay: Nephrotoxicity against human HK-2 cells at 1.54 ppm incubated for 30 mins by LDH release based CytoTox 96 assay relative to control; assay type: toxicity, cell-based; details: hk-2, 0.5 h
[14] = test system: H9c2; assay: Cardiotoxicity against rat H9c2 cells at 30.22 ppm incubated for 30 mins by LDH release based CytoTox 96 assay relative to control; assay type: toxicity, cell-based; details: h9c2, 0.5 h
[15] = molecular target: T1, Spike glycoprotein/Angiotensin-converting enzyme 2 (Severe acute respiratory syndrome coronavirus 2); assay: Inhibition of SARS CoV-2 S1 RBD/biotinylated ACE2 (unknown origin) protein-protein interaction at 100 uM preincubated with S1 protein for 60 mins followed by addition of ACE2 protein measured after 60 mins by ELISA; assay type: protein assay; details: time 120.0 min; how it was run: as §1
[16] = test system: HK-2; assay: Nephrotoxicity against human HK-2 cells at 30.22 ppm incubated for 30 mins by LDH release based CytoTox 96 assay relative to control; assay type: toxicity, cell-based; details: hk-2, 0.5 h
[17] = Hepatotoxicity against human HepG2 cells at 30.22 ppm incubated for 30 mins by LDH release based CytoTox 96 assay relative to control; assay type: toxicity, cell-based; details: hepg2, 0.5 h
[18] = test system: HK-2; assay: Nephrotoxicity against human HK-2 cells at 4.71 ppm incubated for 30 mins by LDH release based CytoTox 96 assay relative to control; assay type: toxicity, cell-based; details: hk-2, 0.5 h
[19] = test system: H9c2; assay: Cardiotoxicity against rat H9c2 cells at 4.71 ppm incubated for 30 mins by LDH release based CytoTox 96 assay relative to control; assay type: toxicity, cell-based; details: h9c2, 0.5 h
[20] = Hepatotoxicity against human HepG2 cells at 4.71 ppm incubated for 30 mins by LDH release based CytoTox 96 assay relative to control; assay type: toxicity, cell-based; details: hepg2, 0.5 h
[21] = Hepatotoxicity against human HepG2 cells at 12.09 ppm incubated for 30 mins by LDH release based CytoTox 96 assay relative to control; assay type: toxicity, cell-based; details: hepg2, 0.5 h
[22] = test system: HK-2; assay: Nephrotoxicity against human HK-2 cells at 12.09 ppm incubated for 30 mins by LDH release based CytoTox 96 assay relative to control; assay type: toxicity, cell-based; details: hk-2, 0.5 h
[23] = test system: H9c2; assay: Cardiotoxicity against rat H9c2 cells at 12.09 ppm incubated for 30 mins by LDH release based CytoTox 96 assay relative to control; assay type: toxicity, cell-based; details: h9c2, 0.5 h

Spike glycoprotein/Angiotensin-converting enzyme 2, sequence (Q9BYF1 whole entry, looked up, other chains not shown): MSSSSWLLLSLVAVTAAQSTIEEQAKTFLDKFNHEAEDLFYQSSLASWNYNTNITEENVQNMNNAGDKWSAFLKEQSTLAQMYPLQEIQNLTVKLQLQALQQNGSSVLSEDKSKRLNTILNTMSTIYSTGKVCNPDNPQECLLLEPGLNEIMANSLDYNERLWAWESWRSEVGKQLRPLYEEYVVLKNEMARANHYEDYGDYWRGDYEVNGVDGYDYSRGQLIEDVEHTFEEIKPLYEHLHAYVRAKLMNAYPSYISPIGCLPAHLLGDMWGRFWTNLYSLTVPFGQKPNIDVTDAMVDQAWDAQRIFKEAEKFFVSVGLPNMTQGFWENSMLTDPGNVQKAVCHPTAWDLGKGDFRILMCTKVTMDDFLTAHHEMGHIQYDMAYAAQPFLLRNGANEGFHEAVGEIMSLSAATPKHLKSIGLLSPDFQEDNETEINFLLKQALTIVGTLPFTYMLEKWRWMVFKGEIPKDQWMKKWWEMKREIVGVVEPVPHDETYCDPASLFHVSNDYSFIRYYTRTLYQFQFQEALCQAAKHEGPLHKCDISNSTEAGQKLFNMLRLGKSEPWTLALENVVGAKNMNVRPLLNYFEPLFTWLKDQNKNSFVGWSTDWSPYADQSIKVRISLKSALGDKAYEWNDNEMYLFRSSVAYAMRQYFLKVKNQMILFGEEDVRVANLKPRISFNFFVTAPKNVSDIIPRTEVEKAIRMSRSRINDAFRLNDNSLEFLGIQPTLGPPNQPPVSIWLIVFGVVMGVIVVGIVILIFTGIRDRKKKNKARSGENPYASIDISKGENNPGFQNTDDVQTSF

SMILES: CCOc1cc(O)c2c(=O)c(OCC)c(-c3ccc(OCC)c(O)c3)oc2c1
- inhibition [1]: > 50%

SMILES: CCC(=O)Oc1cc(O)c2c(=O)c(OC(=O)CC)c(-c3ccc(OC(=O)CC)c(OC(=O)CC)c3)oc2c1
- inhibition [1]: > 50%

SMILES: O=c1c(OCc2ccccc2)c(-c2ccc(OCc3ccccc3)c(OCc3ccccc3)c2)oc2cc(OCc3ccccc3)cc(O)c12
- inhibition [2]: < 50%

SMILES: C=CCOc1cc(O)c2c(=O)c(OCC=C)c(-c3ccc(OCC=C)c(O)c3)oc2c1
- inhibition [1]: > 50%

SMILES: O=c1c(OCc2ccccc2)c(-c2ccc(OCc3ccccc3)c(O)c2)oc2cc(OCc3ccccc3)cc(O)c12
- inhibition [1]: > 50%

SMILES: CCOc1cc(O)c2c(=O)c(OCC)c(-c3ccc(OCC)c(OCC)c3)oc2c1
- Activity [3]: 5.5%
- IC50 [4]: 5 µM
- inhibition [5]: Dose-dependent-effect
- Activity [6]: 1.47%
- Activity [7]: 0.11%

SMILES: C=CCOc1cc(O)c2c(=O)c(OCC=C)c(-c3ccc(OCC=C)c(OCC=C)c3)oc2c1
- Activity [8]: 0%
- IC50 [4]: 2.22 µM
- inhibition [5]: Dose-dependent-effect
- Activity [9]: 1.83%
- Activity [10]: 0.04%

SMILES: CC(=O)Oc1cc(O)c2c(=O)c(OC(C)=O)c(-c3ccc(OC(C)=O)c(O)c3)oc2c1
- inhibition [1]: > 50%

SMILES: O=c1c(OCc2ccc(F)cc2)c(-c2ccc(OCc3ccc(F)cc3)c(OCc3ccc(F)cc3)c2)oc2cc(OCc3ccc(F)cc3)cc(O)c12
- inhibition [2]: < 50%

SMILES: CCC(=O)Oc1cc(O)c2c(=O)c(OC(=O)CC)c(-c3ccc(OC(=O)CC)c(O)c3)oc2c1
- Activity [11]: 0.21%
- IC50 [4]: 3.28 µM
- inhibition [5]: Dose-dependent-effect
- Activity [12]: 1.95%
- Activity [13]: 0.26%

SMILES: O=C(Oc1cc(O)c2c(=O)c(OC(=O)c3ccccc3)c(-c3ccc(OC(=O)c4ccccc4)c(O)c3)oc2c1)c1ccccc1
- inhibition [1]: > 50%

SMILES: CC(=O)Oc1cc(O)c2c(=O)c(OC(C)=O)c(-c3ccc(OC(C)=O)c(OC(C)=O)c3)oc2c1
- inhibition [1]: > 50%

SMILES: CCCOc1cc(O)c2c(=O)c(OCCC)c(-c3ccc(OCCC)c(O)c3)oc2c1
- inhibition [1]: > 50%

SMILES: O=c1c(O)c(-c2ccc(O)c(O)c2)oc2cc(O)cc(O)c12 [QUERCETIN]
- Activity [14]: 12.93%
- inhibition [15]: inactive
- Activity [16]: 1.56%
- Activity [17]: 1.74%

SMILES: O=c1c(OCc2ccc(F)cc2)c(-c2ccc(OCc3ccc(F)cc3)c(O)c2)oc2cc(OCc3ccc(F)cc3)cc(O)c12
- Activity [18]: 1.29%
- Activity [19]: 1.21%
- IC50 [4]: 7.52 µM
- inhibition [5]: Dose-dependent-effect
- Activity [20]: 0.4%

SMILES: CCCOc1cc(O)c2c(=O)c(OCCC)c(-c3ccc(OCCC)c(OCCC)c3)oc2c1
- Activity [21]: 0.39%
- IC50 [4]: 25.7 µM
- inhibition [5]: Dose-dependent-effect
- Activity [22]: 1.71%
- Activity [23]: 1.05%

SMILES: O=C(Oc1cc(O)c2c(=O)c(OC(=O)c3ccccc3)c(-c3ccc(OC(=O)c4ccccc4)c(OC(=O)c4ccccc4)c3)oc2c1)c1ccccc1
- inhibition [2]: < 50%

SMILES: O=C1OC2(c3ccccc31)c1cc(I)c(O)c(I)c1Oc1c2cc(I)c(O)c1I [ERYTHROSINE]
- IC50 [4]: 6.16 µM
- inhibition [5]: Dose-dependent-effect
